Reference: ChEMBL document CHEMBL1143965, “N-Phenyl-N'-(2-chloroethyl)ureas (CEUs) as potential antineoplastic agents. Part 3: role of carbonyl groups in the covalent binding to the colchicine-binding site” (2008)

Columns and labels:
Assay type in all cases: functional
HT-29 = assay: Antiproliferative activity against human HT29 cells after 48 hrs; conditions: HT-29, 48 h
Method in brief: (§1)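 NCI-style sulforhodamine B growth assay. Cells in high-glucose DMEM with 5% iron-supplemented bovine calf serum were preincubated 24 h at 37 °C, 5% CO2. Drugs in DMSO (final <0.5%) were added at 0.1–100 µM final for 48 h. Cells were fixed with cold TCA (10% final, 60 min, 4 °C), stained with 0.1% SRB, solubilized in 20 mM Tris, and read at 585 nm against a day-0 plate. GI50 was taken; at least two runs in triplicate.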

M21 [1] = assay: Antiproliferative activity against human M21 cells after 48 hrs; conditions: M21, 48 h; method in brief: as §1
MCF7 = assay: Antiproliferative activity against human MCF7 cells after 48 hrs; conditions: MCF7, 48 h; method in brief: as §1
M21 [2] = assay: Induction of apoptosis in human M21 cells at 10 uM
M21 [3] = assay: Induction of apoptosis in human M21 cells at 3 uM
M21 [4] = assay: Cell cycle arrest in human M21 cells by accumulation at G0/G1 phase at 10 uM after 24 hrs by flow cytometry
Method in brief: (§2)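 Exponentially growing M21 cells were exposed to drug (DMSO vehicle, <0.5% v/v) for 24 h, then collected and fixed with ice-cold ethanol. 5×10^5 cells were stained in PBS with 50 µg/mL propidium iodide plus 40 U/mL RNase A for 30 min at room temperature. Phase distribution was measured by flow cytometry.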

M21 [5] = assay: Cell cycle arrest in human M21 cells by accumulation at S phase at 10 uM after 24 hrs by flow cytometry; method in brief: as §2
M21 [6] = assay: Cell cycle arrest in human M21 cells by accumulation at G2/M phase at 3 uM after 24 hrs by flow cytometry; method in brief: as §2
M21 [7] = assay: Cell cycle arrest in human M21 cells by accumulation at S phase at 3 uM after 24 hrs by flow cytometry; method in brief: as §2
M21 [8] = assay: Cell cycle arrest in human M21 cells by accumulation at G0/G1 phase at 3 uM after 24 hrs by flow cytometry; method in brief: as §2
M21 [9] = assay: Cell cycle arrest in human M21 cells by accumulation at G2/M phase at 10 uM after 24 hrs by flow cytometry; method in brief: as §2
M21 [10] = assay: Induction of apoptosis in human M21 cells at 15 uM
M21 [11] = assay: Cell cycle arrest in human M21 cells by accumulation at G2/M phase at 5 uM after 24 hrs by flow cytometry; method in brief: as §2
M21 [12] = assay: Cell cycle arrest in human M21 cells by accumulation at G0/G1 phase at 15 uM after 24 hrs by flow cytometry; method in brief: as §2
M21 [13] = assay: Cell cycle arrest in human M21 cells by accumulation at S phase at 5 uM after 24 hrs by flow cytometry; method in brief: as §2
M21 [14] = assay: Induction of apoptosis in human M21 cells at 5 uM
M21 [15] = assay: Cell cycle arrest in human M21 cells by accumulation at S phase at 15 uM after 24 hrs by flow cytometry; method in brief: as §2
M21 [16] = assay: Cell cycle arrest in human M21 cells by accumulation at G2/M phase at 15 uM after 24 hrs by flow cytometry; method in brief: as §2
M21 [17] = assay: Cell cycle arrest in human M21 cells by accumulation at G0/G1 phase at 5 uM after 24 hrs by flow cytometry; method in brief: as §2
M21 [18] = assay: Cell cycle arrest in human M21 cells by accumulation at G0/G1 phase at 21 uM after 24 hrs by flow cytometry; method in brief: as §2
M21 [19] = assay: Cell cycle arrest in human M21 cells by accumulation at S phase at 7 uM after 24 hrs by flow cytometry; method in brief: as §2
M21 [20] = assay: Cell cycle arrest in human M21 cells by accumulation at S phase at 175 uM after 24 hrs by flow cytometry; method in brief: as §2
M21 [21] = assay: Cell cycle arrest in human M21 cells by accumulation at G2/M phase at 7 uM after 24 hrs by flow cytometry; method in brief: as §2
M21 [22] = assay: Induction of apoptosis in human M21 cells at 21 uM
M21 [23] = assay: Induction of apoptosis in human M21 cells at 7 uM
M21 [24] = assay: Induction of apoptosis in human M21 cells at 175 uM
M21 [25] = assay: Cell cycle arrest in human M21 cells by accumulation at G2/M phase at 21 uM after 24 hrs by flow cytometry; method in brief: as §2
M21 [26] = assay: Cell cycle arrest in human M21 cells by accumulation at S phase at 21 uM after 24 hrs by flow cytometry; method in brief: as §2
M21 [27] = assay: Cell cycle arrest in human M21 cells by accumulation at G0/G1 phase at 7 uM after 24 hrs by flow cytometry; method in brief: as §2
M21 [28] = assay: Cell cycle arrest in human M21 cells by accumulation at G2/M phase at 175 uM after 24 hrs by flow cytometry; method in brief: as §2
M21 [29] = assay: Cell cycle arrest in human M21 cells by accumulation at G0/G1 phase at 175 uM after 24 hrs by flow cytometry; method in brief: as §2
M21 [30] = assay: Induction of apoptosis in human M21 cells at 4 uM
M21 [31] = assay: Cell cycle arrest in human M21 cells by accumulation at S phase at 4 uM after 24 hrs by flow cytometry; method in brief: as §2
M21 [32] = assay: (§3) Cell cycle arrest in human M21 cells by accumulation at G0/G1 phase at 1.2 uM after 24 hrs by flow cytometry; method in brief: as §2
M21 [33] = assay: Cell cycle arrest in human M21 cells by accumulation at G2/M phase at 4 uM after 24 hrs by flow cytometry; method in brief: as §2
M21 [34] = assay: Cell cycle arrest in human M21 cells by accumulation at G0/G1 phase at 4 uM after 24 hrs by flow cytometry; method in brief: as §2
M21 [35] = assay: as §3; method in brief: as §2; remark: listed apart in the source
M21 [36] = assay: Cell cycle arrest in human M21 cells by accumulation at S phase at 1.2 uM after 24 hrs by flow cytometry; method in brief: as §2
M21 [37] = assay: Induction of apoptosis in human M21 cells at 1.2 uM

SMILES: NC(=O)Cc1cccc(NC(=O)NCCCl)c1
- GI50 (HT-29): > 100 µM
- GI50 (M21 [1]): > 100 µM
- GI50 (MCF7): > 100 µM

SMILES: CCCCCc1cccc(NC(=O)NCCCl)c1
- Activity (M21 [2]): 31%
- Activity (M21 [3]): 18%
- Activity (M21 [4]): 6%
- Activity (M21 [5]): 7%
- Activity (M21 [6]): 50%
- GI50 (HT-29): 0.96 µM
- Activity (M21 [7]): 11%
- GI50 (M21 [1]): 0.87 µM
- GI50 (MCF7): 1.6 µM
- Activity (M21 [8]): 14%
- Activity (M21 [9]): 49%

SMILES: CC(=O)CCCCc1cccc(NC(=O)NCCCl)c1
- Activity (M21 [10]): 23%
- Activity (M21 [11]): 25%
- Activity (M21 [12]): 6%
- GI50 (HT-29): 0.6 µM
- GI50 (M21 [1]): 1.1 µM
- GI50 (MCF7): 2 µM
- Activity (M21 [13]): 13%
- Activity (M21 [14]): 11%
- Activity (M21 [15]): 10%
- Activity (M21 [16]): 53%
- Activity (M21 [17]): 44%

SMILES: COC(=O)CCCCCc1cccc(NC(=O)NCCCl)c1
- Activity (M21 [18]): 49%
- Activity (M21 [19]): 37%
- Activity (M21 [20]): 1%
- Activity (M21 [21]): 14%
- Activity (M21 [22]): 5%
- Activity (M21 [23]): 4%
- Activity (M21 [24]): 19%
- Activity (M21 [25]): 15%
- Activity (M21 [26]): 31%
- Activity (M21 [27]): 45%
- GI50 (HT-29): 7.2 µM
- Activity (M21 [28]): 72%
- GI50 (M21 [1]): 7.1 µM
- GI50 (MCF7): 10.2 µM
- Activity (M21 [29]): 8%

SMILES: COC(=O)c1cccc(NC(=O)NCCCl)c1
- GI50 (HT-29): 80.2 µM
- GI50 (M21 [1]): 86.2 µM
- GI50 (MCF7): > 100 µM

SMILES: CC(=O)c1cccc(NC(=O)NCCCl)c1
- GI50 (HT-29): > 100 µM
- GI50 (M21 [1]): > 100 µM
- GI50 (MCF7): > 100 µM

SMILES: O=C(O)CCCCc1cccc(NC(=O)NCCCl)c1
- GI50 (HT-29): > 100 µM
- GI50 (M21 [1]): > 100 µM
- GI50 (MCF7): > 100 µM

SMILES: O=C(NCCCl)Nc1cccc(C(=O)O)c1
- GI50 (HT-29): 68.1 µM
- GI50 (M21 [1]): 67.9 µM
- GI50 (MCF7): 82.9 µM

SMILES: CCOC(=O)CCCCc1cccc(NC(=O)NCCCl)c1
- GI50 (HT-29): 8.2 µM
- GI50 (M21 [1]): 11 µM
- GI50 (MCF7): 8.7 µM

SMILES: CC(=O)CCCCCc1cccc(NC(=O)NCCCl)c1
- Activity (M21 [10]): 16%
- Activity (M21 [11]): 48%
- Activity (M21 [12]): 11%
- GI50 (HT-29): 0.9 µM
- GI50 (M21 [1]): 2.1 µM
- GI50 (MCF7): 3.9 µM
- Activity (M21 [13]): 18%
- Activity (M21 [14]): 21%
- Activity (M21 [15]): 18%
- Activity (M21 [16]): 53%
- Activity (M21 [17]): 10%

SMILES: O=C(NCCCl)Nc1cccc(CCCCCO)c1
- Activity (M21 [30]): 27%
- Activity (M21 [31]): 7%
- Activity (M21 [32]): 50%
- Activity (M21 [33]): 53%
- Activity (M21 [34]): 6%
- GI50 (HT-29): 0.16 µM
- GI50 (M21 [1]): 0.27 µM
- GI50 (MCF7): 0.48 µM
- Activity (M21 [35]): 50%
- Activity (M21 [36]): 11%
- Activity (M21 [37]): 12%

SMILES: COC(=O)Cc1cccc(NC(=O)NCCCl)c1
- GI50 (HT-29): 82.7 µM
- GI50 (M21 [1]): > 100 µM
- GI50 (MCF7): > 100 µM

SMILES: O=C(O)Cc1cccc(NC(=O)NCCCl)c1
- GI50 (HT-29): > 100 µM
- GI50 (M21 [1]): > 100 µM
- GI50 (MCF7): > 100 µM

SMILES: COCCCCCc1cccc(NC(=O)NCCCl)c1
- Activity (M21 [2]): 24%
- Activity (M21 [3]): 14%
- Activity (M21 [4]): 7%
- Activity (M21 [5]): 9%
- Activity (M21 [6]): 37%
- GI50 (HT-29): 0.84 µM
- Activity (M21 [7]): 14%
- GI50 (M21 [1]): 0.94 µM
- GI50 (MCF7): 1.9 µM
- Activity (M21 [8]): 29%
- Activity (M21 [9]): 52%

SMILES: NC(=O)CCCCCc1cccc(NC(=O)NCCCl)c1
- GI50 (HT-29): 5.7 µM
- GI50 (M21 [1]): 8.9 µM
- GI50 (MCF7): 21.8 µM

SMILES: COC(=O)CCCCc1cccc(NC(=O)NCCCl)c1
- Activity (M21 [18]): 40%
- Activity (M21 [19]): 36%
- Activity (M21 [20]): 1%
- Activity (M21 [21]): 14%
- Activity (M21 [22]): 6%
- Activity (M21 [23]): 4%
- Activity (M21 [24]): 19%
- Activity (M21 [25]): 20%
- Activity (M21 [26]): 34%
- Activity (M21 [27]): 46%
- GI50 (HT-29): 8.1 µM
- Activity (M21 [28]): 62%
- GI50 (M21 [1]): 7.3 µM
- GI50 (MCF7): 15.1 µM
- Activity (M21 [29]): 18%

SMILES: CCOC(=O)CCCCCc1cccc(NC(=O)NCCCl)c1
- GI50 (HT-29): 19.8 µM
- GI50 (M21 [1]): 17.7 µM
- GI50 (MCF7): 22.5 µM

SMILES: CCOC(=O)c1cccc(NC(=O)NCCCl)c1
- GI50 (HT-29): > 100 µM
- GI50 (M21 [1]): 96.4 µM
- GI50 (MCF7): > 100 µM

SMILES: O=C(O)CCCCCc1cccc(NC(=O)NCCCl)c1
- GI50 (HT-29): 35.9 µM
- GI50 (M21 [1]): 47.5 µM
- GI50 (MCF7): > 100 µM

SMILES: NC(=O)c1cccc(NC(=O)NCCCl)c1
- GI50 (HT-29): > 100 µM
- GI50 (M21 [1]): > 100 µM
- GI50 (MCF7): > 100 µM

SMILES: NC(=O)CCCCc1cccc(NC(=O)NCCCl)c1
- GI50 (HT-29): 3.6 µM
- GI50 (M21 [1]): 5.7 µM
- GI50 (MCF7): 11.2 µM

SMILES: CCOC(=O)Cc1cccc(NC(=O)NCCCl)c1
- GI50 (HT-29): > 100 µM
- GI50 (M21 [1]): > 100 µM
- GI50 (MCF7): > 100 µM
